What is called IC50 is the concentration needed to halve the response being measured. Low values mean inhibition by little substance, high ones a need for much substance. The term pIC50 denotes the IC50 on a negative log10 scale, so that one unit is a factor of ten. Read a high pIC50 as a low IC50.

From ChEMBL document CHEMBL2401667, “Synthesis of N-substituted acyclic β-amino acids and their investigation as GABA uptake inhibitors” (Eur J Med Chem, 2013) come the findings set out here.

The target in assay [1] is Sodium- and chloride-dependent GABA transporter 1 (Homo sapiens, UniProt P30531). Briefly: Inhibition of GABA uptake at GAT-1 (unknown origin).
The target in another assay is T1, GABA transporter 2 (Mus musculus, UniProt P31651).
T1 sequence (P31651 whole entry): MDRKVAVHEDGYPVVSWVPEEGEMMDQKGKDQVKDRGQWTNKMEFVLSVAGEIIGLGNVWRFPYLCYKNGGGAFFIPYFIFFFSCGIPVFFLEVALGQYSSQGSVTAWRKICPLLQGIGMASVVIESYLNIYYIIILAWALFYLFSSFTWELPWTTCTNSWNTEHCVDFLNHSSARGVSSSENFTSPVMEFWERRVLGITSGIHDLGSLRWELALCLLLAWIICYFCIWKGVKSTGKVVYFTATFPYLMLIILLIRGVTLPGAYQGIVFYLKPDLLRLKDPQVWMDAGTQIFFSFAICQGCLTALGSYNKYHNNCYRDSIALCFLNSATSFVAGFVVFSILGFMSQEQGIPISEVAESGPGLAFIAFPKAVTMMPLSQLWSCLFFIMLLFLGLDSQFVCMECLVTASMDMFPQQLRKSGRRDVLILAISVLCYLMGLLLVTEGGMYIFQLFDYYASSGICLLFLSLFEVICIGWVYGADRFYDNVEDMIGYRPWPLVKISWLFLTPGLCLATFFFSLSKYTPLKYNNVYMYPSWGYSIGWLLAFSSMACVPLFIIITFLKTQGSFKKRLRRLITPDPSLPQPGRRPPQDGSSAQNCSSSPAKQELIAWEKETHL
Briefly: Inhibition of GABA uptake at murine BGT-1 expressed in HEK293 cells. The format is cell-based.

Assay [2] has as its target Sodium- and chloride-dependent GABA transporter 1 (Mus musculus, UniProt P31648). The assay is described as follows: Inhibition of GABA uptake at murine GAT-1 expressed in HEK293 cells. The format is cell-based.
Assay [3] can be described thus: Inhibition of GABA uptake at GAT-3 in porcine brain stem P2C fraction. On the set-up: species or system Sus scrofa. A digest of the protocol: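 Uptake assay on a P2C membrane preparation from porcine brainstem, which predominantly addresses the GAT3 subtype.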
Assay [4] in a line: Inhibition of GABA uptake at GAT-1 in porcine frontal cortex P2B fraction. The format is tissue-based, Sus scrofa. Summed up:
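Uptake assay on a P2B membrane preparation from porcine frontal cortex, which predominantly addresses the GAT1 subtype.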

In assay [5] the target is T2, GABA transporter 3 (Mus musculus) (UniProt P31649).
T2 sequence (whole entry): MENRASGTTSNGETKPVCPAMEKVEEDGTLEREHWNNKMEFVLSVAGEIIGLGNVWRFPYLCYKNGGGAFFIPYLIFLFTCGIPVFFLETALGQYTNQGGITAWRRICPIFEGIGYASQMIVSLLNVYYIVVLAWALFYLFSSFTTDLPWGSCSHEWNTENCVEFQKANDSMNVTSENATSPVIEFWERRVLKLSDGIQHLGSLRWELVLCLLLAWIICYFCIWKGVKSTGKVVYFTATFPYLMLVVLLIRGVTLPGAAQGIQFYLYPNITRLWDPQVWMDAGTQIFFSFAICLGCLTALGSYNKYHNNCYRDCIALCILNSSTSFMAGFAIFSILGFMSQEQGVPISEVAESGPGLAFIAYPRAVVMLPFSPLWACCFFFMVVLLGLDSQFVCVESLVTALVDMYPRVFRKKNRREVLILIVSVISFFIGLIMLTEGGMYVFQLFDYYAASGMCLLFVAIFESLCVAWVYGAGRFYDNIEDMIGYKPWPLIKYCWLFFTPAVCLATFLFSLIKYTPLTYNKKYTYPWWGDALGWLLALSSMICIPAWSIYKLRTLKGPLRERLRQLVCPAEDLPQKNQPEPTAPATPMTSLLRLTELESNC
The assay is described as follows: Remaining GABA uptake at murine GAT-2 expressed in HEK293 cells at 100 uM relative to control.

The target in assay [6] is T3, GABA transporter 2 (Mus musculus) (UniProt P31651).
T3 sequence (whole entry): T1 sequence (P31651 whole entry)
Briefly: Remaining GABA uptake at murine BGT-1 expressed in HEK293 cells at 100 uM relative to control.

The next assay has as its target T4, GABA transporter 4 (Mus musculus, UniProt P31650).
T4 sequence (P31650 whole entry): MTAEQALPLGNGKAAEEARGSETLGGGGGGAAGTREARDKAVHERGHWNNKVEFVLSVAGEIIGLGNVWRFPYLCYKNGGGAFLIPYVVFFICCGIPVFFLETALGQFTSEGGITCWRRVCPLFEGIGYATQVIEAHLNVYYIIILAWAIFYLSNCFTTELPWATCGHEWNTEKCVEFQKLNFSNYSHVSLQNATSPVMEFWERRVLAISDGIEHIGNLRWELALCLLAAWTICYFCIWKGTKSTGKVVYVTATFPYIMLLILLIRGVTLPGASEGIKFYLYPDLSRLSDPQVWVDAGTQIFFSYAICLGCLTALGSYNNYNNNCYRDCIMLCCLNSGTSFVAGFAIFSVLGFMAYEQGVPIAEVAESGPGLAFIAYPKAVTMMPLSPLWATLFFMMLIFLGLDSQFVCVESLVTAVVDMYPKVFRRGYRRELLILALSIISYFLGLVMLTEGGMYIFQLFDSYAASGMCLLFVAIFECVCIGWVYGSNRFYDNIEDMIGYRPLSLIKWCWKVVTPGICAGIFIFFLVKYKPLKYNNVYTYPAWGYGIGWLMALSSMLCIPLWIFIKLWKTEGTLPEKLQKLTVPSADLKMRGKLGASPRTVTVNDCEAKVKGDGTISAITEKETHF
Briefly: Inhibition of GABA uptake at murine GAT-3 expressed in HEK293 cells. The format is cell-based.

In assay [7] the target is Sodium- and chloride-dependent GABA transporter 1 (Mus musculus) (UniProt P31648). The assay is described as follows: Remaining GABA uptake at murine GAT-1 expressed in HEK293 cells at 100 uM relative to control.
The target of the next assay is T5, GABA transporter 3 (Mus musculus, UniProt P31649).
T5 sequence (P31649 whole entry): T2 sequence (whole entry)
Briefly: Inhibition of GABA uptake at murine GAT-2 expressed in HEK293 cells. The format is cell-based.

Assay [8] deals with T3, GABA transporter 2 (Mus musculus). The assay is described as follows: Remaining GABA uptake at murine BGT-1 expressed in HEK293 cells at 1 mM relative to control.

Sodium- and chloride-dependent GABA transporter 1 (Homo sapiens, UniProt P30531), sequence (P30531 whole entry): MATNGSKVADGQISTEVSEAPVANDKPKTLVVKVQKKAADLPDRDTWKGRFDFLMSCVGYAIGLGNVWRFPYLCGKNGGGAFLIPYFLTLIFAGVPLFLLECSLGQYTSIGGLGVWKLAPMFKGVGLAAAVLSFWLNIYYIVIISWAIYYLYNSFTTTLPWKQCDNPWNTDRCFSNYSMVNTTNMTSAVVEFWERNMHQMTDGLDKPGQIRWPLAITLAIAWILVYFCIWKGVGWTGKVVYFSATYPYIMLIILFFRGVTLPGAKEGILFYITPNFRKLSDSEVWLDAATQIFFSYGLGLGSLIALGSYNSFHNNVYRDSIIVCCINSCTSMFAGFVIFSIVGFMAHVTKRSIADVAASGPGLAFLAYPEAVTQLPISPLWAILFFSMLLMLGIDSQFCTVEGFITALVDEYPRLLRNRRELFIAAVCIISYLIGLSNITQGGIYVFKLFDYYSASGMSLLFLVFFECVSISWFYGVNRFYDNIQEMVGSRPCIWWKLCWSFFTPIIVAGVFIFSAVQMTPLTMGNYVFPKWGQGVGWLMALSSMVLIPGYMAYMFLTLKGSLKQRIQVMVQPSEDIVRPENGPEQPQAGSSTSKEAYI

Molecule `O=C(O)[C@@H]1CCCN(CCOCCN2c3ccccc3CCc3ccccc32)C1` gave a 50% inhibitory concentration (IC50) in assay [1] of 39.8 µM.
Molecule `O=C(O)[C@@H]1CCCN(CCOCCN2c3ccccc3Sc3ccccc32)C1` had a half-inhibitory concentration (IC50) in assay [1] of 0.309 µM.
With `O=C(O)[C@@H]1CCCN(CCOCCN2c3ccccc3C=Cc3ccccc32)C1`, the IC50 in assay [1] is 0.646 µM.
For the molecule `COc1ccc(C(/C=C/CN2CCC[C@H](C(=O)O)C2)(c2ccc(OC)cc2)c2ccc(OC)cc2)cc1`, the half-maximal inhibitory concentration (IC50) on GABA transporter 2 was 38 µM; in assay [2], 39.8 µM.
Regarding `Cl.O=C(O)CCNCCC=C(c1ccccc1)c1ccccc1`, the pIC50 in assay [3] came out at 3.36; in assay [4] it was 3.94.
In turn, `O=C(O)CCNCCOCCN1c2ccccc2CCc2ccccc21` showed an IC50 in assay [2] of 20.4 µM. Besides, the results for the remaining GABA uptake in assay [5] and in [6] were 55% and 85%, respectively.
As to `O=C(O)CCNCCOCCN1c2ccccc2Sc2ccccc21`, in assay [2], the IC50 is 35.5 µM. For the same molecule, the remaining GABA uptake in assay [5] worked out at 50%; in [6] it was 88%.
At GABA transporter 4, `COc1ccc(C(OCCNCCC(=O)O)(c2ccc(OC)cc2)c2ccc(OC)cc2)cc1` showed a concentration for half-maximal inhibition (IC50) of 42.7 µM. The remaining GABA uptake in assay [5] was determined as 40%; in [6], 55%; in [7] it was 57%.
`COc1ccc(C(OCCN2CCC[C@H](C(=O)O)C2)(c2ccc(OC)cc2)c2ccc(OC)cc2)cc1` showed an IC50 against GABA transporter 2 of 30.9 µM.
As for `COc1ccc(C(/C=C/CNCCC(=O)O)(c2ccc(OC)cc2)c2ccc(OC)cc2)cc1`, the values for the remaining GABA uptake in assay [5], in [6] and in assay [7] were 94%, 47% and 77%, respectively.
Consider `O=C(O)CCNCCOCCN1c2ccccc2C=Cc2ccccc21`, for which the remaining GABA uptake was 87% in [5], 85% in assay [6] and 56% in assay [7].
Consider `CC(N)CC(=O)O` (racemic), for which the IC50 on GABA transporter 3 was 46.8 µM; against GABA transporter 4, 83.2 µM; against GABA transporter 2 it was 813 µM; in assay [2] it was 50.1 µM.
Regarding `CC(CC(=O)O)NCCC=C(c1ccccc1)c1ccccc1` (racemic), it took 4.57 µM to reach half-maximal inhibition in assay [2] (IC50). Also, the remaining GABA uptake was 82% in [5] and 86% in assay [6].
Regarding `CC(CC(=O)O)NCCOCCN1c2ccccc2CCc2ccccc21` (racemic), the IC50 against GABA transporter 3 was 214 µM; against GABA transporter 4, 339 µM; in assay [2] it was 13.2 µM. The remaining GABA uptake in assay [8] was 69%.
For `CC(CC(=O)O)NCCOCCN1c2ccccc2C=Cc2ccccc21` (racemic), inhibition in assay [2] was half-maximal at 17.4 µM (IC50). Moreover, the remaining GABA uptake was found to be 84% in assay [5] and 82% in assay [6].
Regarding `CC(CC(=O)O)NCCOCCN1c2ccccc2Sc2ccccc21` (racemic), the IC50 against GABA transporter 3 was 40.7 µM; in assay [2], 8.71 µM. Also, in assay [6], the remaining GABA uptake was 74%.
Take `COc1ccc(C(OCCNC(C)CC(=O)O)(c2ccc(OC)cc2)c2ccc(OC)cc2)cc1` (racemic): inhibition at GABA transporter 4 was half-maximal at 33.9 µM (IC50). The remaining GABA uptake in assay [5] is 48%; in assay [6], 73%; in assay [7], 114%.
Consider `COc1ccc(C(/C=C/CNC(C)CC(=O)O)(c2ccc(OC)cc2)c2ccc(OC)cc2)cc1` (racemic), for which the IC50 on GABA transporter 3 was 63.1 µM; against GABA transporter 4, 60.3 µM. For the same molecule, the remaining GABA uptake in [6] was determined as 47%; in assay [7], 52%.
As for `NCCC(=O)O` [BETA-ALANINE], the IC50 at GABA transporter 3 is 21.9 µM; against GABA transporter 4, 34.7 µM; against GABA transporter 2, 331 µM; in assay [2], 2820 µM.
